# Assay results published in ChEMBL document CHEMBL4627411, “Novel Piperidinyl-Azetidines as Potent and Selective CCR4 Antagonists Elicit Antitumor Response as a Single Agent and in Combination with Checkpoint Inhibitors” (J Med Chem, 2020).
# How the values were obtained:
# [1] = molecular target: T1, C-C chemokine receptor type 4 (Homo sapiens, UniProt P51679); test: Antagonist activity at human CCR4 expressed in rat chem-5 cells assessed as inhibition of CCL22-induced calcium flux measured at 2.5 secs time interval for 45 secs by calcium 6 dye-based FLIPR assay; type: functional, cell-based
# T1 sequence (P51679 whole entry): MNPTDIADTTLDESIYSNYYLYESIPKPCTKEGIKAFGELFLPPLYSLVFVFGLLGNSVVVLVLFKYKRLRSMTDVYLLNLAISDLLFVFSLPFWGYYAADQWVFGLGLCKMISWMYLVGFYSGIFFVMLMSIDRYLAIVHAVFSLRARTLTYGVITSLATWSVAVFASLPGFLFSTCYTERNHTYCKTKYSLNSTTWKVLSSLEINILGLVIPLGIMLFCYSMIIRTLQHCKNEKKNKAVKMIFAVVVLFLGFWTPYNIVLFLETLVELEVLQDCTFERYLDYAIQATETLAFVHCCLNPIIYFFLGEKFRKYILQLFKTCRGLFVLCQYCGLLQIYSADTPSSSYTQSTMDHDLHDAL
# Summary of the method: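 Primary calcium flux assay for CCR4 antagonism, run in the absence of serum.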
# [2] = Metabolic stability in rat hepatocytes assessed as parent compound remaining at 1 uM after 60 mins by LC-MS/MS analysis; type: ADME, cell-based, Hepatocyte; details: read-out: Stability
# Summary of the method: (§1)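 Hepatocytes (human or rat). Compound incubated for 60 min; value is % parent remaining.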
# [3] = Metabolic stability in human hepatocytes assessed as parent compound remaining at 1 uM after 60 mins by LC-MS/MS analysis; type: ADME, cell-based, Hepatocyte; details: read-out: Stability; summary of the method: as §1
# [4] = Clearance in rat at 0.5 mg/kg, iv; type: ADME, organism-based; details: in vivo
# Summary of the method: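 Rat in vivo PK. Single IV dose of 0.5 mg/kg; clearance in mL/min/kg.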
# [5] = Oral bioavailability in rat at 2 mg/kg; type: ADME, organism-based; details: in vivo
# Summary of the method: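 Rat in vivo PK. Oral dose of 2 mg/kg; %F derived.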
# Cytochrome P450 1A2 = Cytochrome P450 1A2 (Homo sapiens, UniProt P05177); test: Inhibition of CYP1A2 in human liver microsomes using phenacetin as substrate incubated for 20 mins in presence of NADPH by LC-MS/MS analysis; type: ADME
# Cytochrome P450 2C9 = Cytochrome P450 2C9 (Homo sapiens, UniProt P11712); test: Inhibition of CYP2C9 in human liver microsomes using diclofenac sodium salt as substrate incubated for 20 mins in presence of NADPH by LC-MS/MS analysis; type: ADME
# Cytochrome P450 2C19 = Cytochrome P450 2C19 (Homo sapiens, UniProt P33261); test: Inhibition of CYP2C19 in human liver microsomes using S-mephenytoin as substrate incubated for 20 mins in presence of NADPH by LC-MS/MS analysis; type: ADME
# Cytochrome P450 2D6 = Cytochrome P450 2D6 (Homo sapiens, UniProt P10635); test: Inhibition of CYP2D6 in human liver microsomes using bufuralol hydrochloride salt as substrate incubated for 20 mins in presence of NADPH by LC-MS/MS analysis; type: ADME
# Cytochrome P450 3A4 = Cytochrome P450 3A4 (Homo sapiens, UniProt P08684); test: Inhibition of CYP3A4 in human liver microsomes using midazolam hydrochloride as substrate incubated for 20 mins in presence of NADPH by LC-MS/MS analysis; type: ADME
# CYP3A4 = CYP3A4 (Homo sapiens, UniProt P08684); test: Ratio of IC50 for time-dependent inhibition of CYP3A4 in human liver microsomes using midazolam hydrochloride as substrate in presence of NADPH to IC50 for time-dependent inhibition of CYP3A4 in human liver microsomes using midazolam hydrochloride as substrate absence of NADPH; details: probe midazolam hydrochloride, read-out: Ratio IC50
# Cytochrome P450 = test: Induction of CYP450 (unknown origin); type: ADME, protein assay; details: human
# Sequence of Cytochrome P450 2C9 (P11712 whole entry): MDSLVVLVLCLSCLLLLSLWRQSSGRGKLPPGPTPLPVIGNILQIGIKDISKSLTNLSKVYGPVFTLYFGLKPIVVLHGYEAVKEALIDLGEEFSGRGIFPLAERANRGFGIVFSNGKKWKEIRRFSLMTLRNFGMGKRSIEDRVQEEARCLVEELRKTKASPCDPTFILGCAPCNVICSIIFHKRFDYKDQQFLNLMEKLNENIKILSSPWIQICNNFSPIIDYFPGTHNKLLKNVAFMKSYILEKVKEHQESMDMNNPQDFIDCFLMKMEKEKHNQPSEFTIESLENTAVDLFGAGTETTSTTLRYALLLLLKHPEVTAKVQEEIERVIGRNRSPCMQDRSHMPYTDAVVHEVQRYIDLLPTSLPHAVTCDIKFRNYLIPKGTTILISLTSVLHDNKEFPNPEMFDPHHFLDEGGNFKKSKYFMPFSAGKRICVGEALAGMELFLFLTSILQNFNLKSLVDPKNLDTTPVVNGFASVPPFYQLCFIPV
# Sequence of Cytochrome P450 2C19 (P33261 whole entry): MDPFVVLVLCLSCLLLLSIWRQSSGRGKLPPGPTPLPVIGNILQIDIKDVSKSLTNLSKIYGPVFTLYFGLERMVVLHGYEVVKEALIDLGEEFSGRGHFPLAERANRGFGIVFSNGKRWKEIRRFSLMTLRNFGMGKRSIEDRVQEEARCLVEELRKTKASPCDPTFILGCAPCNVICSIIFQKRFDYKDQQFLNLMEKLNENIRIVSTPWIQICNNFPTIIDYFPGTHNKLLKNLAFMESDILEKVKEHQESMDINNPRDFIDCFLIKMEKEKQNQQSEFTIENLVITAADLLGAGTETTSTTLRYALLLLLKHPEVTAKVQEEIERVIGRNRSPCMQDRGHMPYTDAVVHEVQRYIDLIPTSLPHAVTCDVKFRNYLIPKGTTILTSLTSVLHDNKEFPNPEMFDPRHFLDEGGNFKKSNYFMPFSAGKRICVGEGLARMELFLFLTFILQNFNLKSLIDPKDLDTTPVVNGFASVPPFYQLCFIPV
# Sequence of Cytochrome P450 3A4 (P08684 whole entry): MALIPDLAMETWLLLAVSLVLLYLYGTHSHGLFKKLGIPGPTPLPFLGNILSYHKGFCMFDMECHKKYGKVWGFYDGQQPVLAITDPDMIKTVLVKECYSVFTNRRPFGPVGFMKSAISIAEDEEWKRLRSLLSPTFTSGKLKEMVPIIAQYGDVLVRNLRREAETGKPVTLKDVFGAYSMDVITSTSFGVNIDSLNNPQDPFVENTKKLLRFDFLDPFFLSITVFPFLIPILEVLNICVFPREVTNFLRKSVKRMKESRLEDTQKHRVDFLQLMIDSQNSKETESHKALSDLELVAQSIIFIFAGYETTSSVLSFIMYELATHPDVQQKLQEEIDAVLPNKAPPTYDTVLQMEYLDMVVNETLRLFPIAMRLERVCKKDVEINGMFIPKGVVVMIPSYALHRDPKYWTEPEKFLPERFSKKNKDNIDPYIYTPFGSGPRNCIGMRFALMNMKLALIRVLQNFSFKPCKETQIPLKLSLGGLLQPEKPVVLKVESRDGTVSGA
# Sequence of CYP3A4 (P08684 whole entry): as above
# Sequence of Cytochrome P450 1A2 (P05177 whole entry): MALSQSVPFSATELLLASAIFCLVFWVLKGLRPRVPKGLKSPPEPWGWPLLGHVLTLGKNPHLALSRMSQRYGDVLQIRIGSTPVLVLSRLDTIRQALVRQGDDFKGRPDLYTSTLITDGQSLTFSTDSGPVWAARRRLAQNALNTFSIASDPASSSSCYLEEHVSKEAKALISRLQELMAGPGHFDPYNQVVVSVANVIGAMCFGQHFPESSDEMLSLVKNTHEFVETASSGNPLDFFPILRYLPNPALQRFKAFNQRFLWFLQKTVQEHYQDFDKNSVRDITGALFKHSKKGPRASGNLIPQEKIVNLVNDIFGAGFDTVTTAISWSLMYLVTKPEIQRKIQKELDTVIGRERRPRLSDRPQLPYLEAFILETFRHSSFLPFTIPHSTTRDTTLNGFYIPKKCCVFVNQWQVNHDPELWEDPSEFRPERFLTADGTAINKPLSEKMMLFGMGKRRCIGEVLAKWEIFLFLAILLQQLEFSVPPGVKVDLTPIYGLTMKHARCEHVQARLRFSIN
# Sequence of Cytochrome P450 2D6 (P10635 whole entry): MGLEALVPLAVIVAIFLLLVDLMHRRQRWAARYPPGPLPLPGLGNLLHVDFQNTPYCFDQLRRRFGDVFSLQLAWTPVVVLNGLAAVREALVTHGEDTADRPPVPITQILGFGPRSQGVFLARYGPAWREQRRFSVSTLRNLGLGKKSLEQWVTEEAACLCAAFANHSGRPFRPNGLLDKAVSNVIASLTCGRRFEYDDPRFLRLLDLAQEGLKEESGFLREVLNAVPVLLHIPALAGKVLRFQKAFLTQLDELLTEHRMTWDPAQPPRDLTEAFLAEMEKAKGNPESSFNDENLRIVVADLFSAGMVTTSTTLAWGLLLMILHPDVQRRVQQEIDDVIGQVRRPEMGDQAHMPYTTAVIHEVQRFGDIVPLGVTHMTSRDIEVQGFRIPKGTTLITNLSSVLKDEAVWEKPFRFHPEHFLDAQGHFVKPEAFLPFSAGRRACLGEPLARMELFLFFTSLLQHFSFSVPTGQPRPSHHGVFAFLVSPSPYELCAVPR
IC50 [1] [nM],SMILES,other results
455,Cc1nn([C@H](C)c2ccc(Cl)cc2Cl)c2nc(N3CC([C@@H]4CCCN(CCS(N)(=O)=O)C4)C3)cnc12,
28,C[C@H](c1ccc(Cl)cc1Cl)n1nc(C#N)c2ncc(N3CC([C@H]4CCCN(CCC#N)C4)C3)nc21,
37,Cc1nn([C@H](C)c2ccc(Cl)cc2Cl)c2nc(N3CC([C@H]4CCCN(CCCO)C4)C3)cnc12,
> 5000,C[C@H](c1ccc(Cl)cc1Cl)n1nc(C(=O)O)c2ncc(N3CC([C@H]4CCCN(CCO)C4)C3)nc21,
6,CC(=O)NCCN1CCC[C@H](C2CN(c3cnc4c(C)nn([C@H](C)c5ccc(Cl)cc5Cl)c4n3)C2)C1,"remaining at 1 h, 1 µM [2]: 68%; remaining at 1 h, 1 µM [3]: 94%; clearance [4]: 11 mL/min/kg; bioavailability [5]: 13%"
47,C[C@H](c1ccc(Cl)cc1Cl)n1nc(C#N)c2ncc(N3CC([C@H]4CCCN(CCC(=O)O)C4)C3)nc21,
25,CNC(=O)c1nn([C@H](C)c2ccc(Cl)cc2Cl)c2nc(N3CC([C@H]4CCCN(CCO)C4)C3)cnc12,
1470,C[C@H](c1ccc(Cl)cc1Cl)n1nc(C#N)c2ncc(N3CC([C@H]4CCCN(CC#N)C4)C3)nc21,
8,C[C@H](c1ccc(Cl)cc1Cl)n1nc(C(N)=O)c2ncc(N3CC([C@H]4CCCN(CCO)C4)C3)nc21,"remaining at 1 h, 1 µM [2]: 95%; remaining at 1 h, 1 µM [3]: 95%; clearance [4]: 191 mL/min/kg; bioavailability [5]: 0%"
121,Cc1nn([C@H](C)c2ccc(Cl)cc2Cl)c2nc(N3CC(C4CCCN(CCS(N)(=O)=O)C4)C3)cnc12 (stereo partly drawn),
370,C[C@H](c1ccc(Cl)cc1Cl)n1nc(C#N)c2ncc(N3CC([C@H]4CCCN(CCC(F)(F)F)C4)C3)nc21,
91,Cc1nn([C@H](C)c2ccc(Cl)cc2Cl)c2nc(N3CC([C@H]4CCCN(CCC(=O)O)C4)C3)cnc12,
84,Cc1nn([C@H](C)c2ccc(Cl)cc2Cl)c2nc(N3CC([C@H]4CCCN(CCS(N)(=O)=O)C4)C3)cnc12,
596,CCOC(=O)CN1CCCC(C2CN(c3cnc4c(C)nn([C@H](C)c5ccc(Cl)cc5Cl)c4n3)C2)C1 (stereo partly drawn),
9,C[C@H](c1ccc(Cl)cc1Cl)n1nc(C(=O)N(C)C)c2ncc(N3CC([C@H]4CCCN(CCO)C4)C3)nc21,
29,Cc1nn([C@H](C)c2ccc(Cl)cc2Cl)c2nc(N3CC([C@H]4CCCN(CCNS(C)(=O)=O)C4)C3)cnc12,"remaining at 1 h, 1 µM [2]: 53%; remaining at 1 h, 1 µM [3]: 85%; clearance [4]: 41.6 mL/min/kg; bioavailability [5]: 11%"
31,Cc1nn([C@H](C)c2ccc(Cl)cc2Cl)c2nc(N3CC([C@H]4CCCN(CCNS(=O)(=O)C(C)C)C4)C3)cnc12,
22,Cc1nn([C@H](C)c2ccc(Cl)cc2Cl)c2nc(N3CC([C@H]4CCCN(CCCS(C)(=O)=O)C4)C3)cnc12,
21,C[C@H](c1ccc(Cl)cc1Cl)n1nc(C#N)c2ncc(N3CC([C@H]4CCCN(Cc5cnc[nH]5)C4)C3)nc21,
18,Cc1nn([C@H](C)c2ccc(Cl)cc2Cl)c2nc(N3CC([C@H]4CCCN(CCNC(=O)C(C)C)C4)C3)cnc12,
505,Cc1nn([C@H](C)c2ccc(Cl)cc2Cl)c2nc(N3CC([C@H]4CCCN(CCC(F)(F)F)C4)C3)cnc12,
1370,Cc1nn([C@H](C)c2ccc(Cl)cc2Cl)c2nc(N3CC(CN(C)C)C3)cnc12,
36,C[C@H](c1ccc(Cl)cc1Cl)n1nc(C#N)c2ncc(N3CC([C@H]4CCCN(CC(=O)O)C4)C3)nc21,
> 5000,CCN1CCC(C2CN(c3cnc4c(C)nn([C@H](C)c5ccc(Cl)cc5Cl)c4n3)C2)CC1,
77,Cc1nn([C@H](C)c2ccc(Cl)cc2Cl)c2nc(N3CC([C@H]4CCCN(CCS(C)(=O)=O)C4)C3)cnc12,
69,Cc1nn([C@H](C)c2ccc(Cl)cc2Cl)c2nc(N3CC([C@H]4CCCN(CCCC(=O)O)C4)C3)cnc12,
> 5000,Cc1nn([C@H](C)c2ccc(Cl)cc2Cl)c2nc(N3CC(N4CCCCC4)C3)cnc12,
24,Cc1nn([C@H](C)c2ccc(Cl)cc2Cl)c2nc(N3CC([C@H]4CCCN(CCO)C4)C3)cnc12,"remaining at 1 h, 1 µM [2]: 62%; remaining at 1 h, 1 µM [3]: 87%; clearance [4]: 32.3 mL/min/kg; bioavailability [5]: 61%; IC50 (Cytochrome P450 1A2): > 40000 nM; IC50 (Cytochrome P450 2C9): > 40000 nM; IC50 (Cytochrome P450 2C19): > 40000 nM; IC50 (Cytochrome P450 2D6): > 40000 nM; IC50 (Cytochrome P450 3A4): > 40000 nM; IC50 shift (CYP3A4): 2.6; Activity (Cytochrome P450): Not Active"
42,Cc1nn([C@H](C)c2ccc(Cl)cc2Cl)c2nc(N3CC([C@H]4CCCN(CCC(N)=O)C4)C3)cnc12,
23,COC(=O)NCCN1CCC[C@H](C2CN(c3cnc4c(C)nn([C@H](C)c5ccc(Cl)cc5Cl)c4n3)C2)C1,
